Assays:
[1] = Partition coefficient was expressed as the ratio of the equilibrium concentration in benzene solvent to that in an equal volume of pH 7.4 aqueous buffer; format: ADME
How it was run: (§1)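 Compound at 100 µg/mL in organic solvent shaken with equal volume 0.1 M sodium phosphate buffer pH 7.4, 30 min, ambient temperature; phases separated by centrifugation, each quantified by GC against internal standard; coefficient = organic/aqueous concentration ratio; triplicate per solvent, mean ± SEM.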

[2] = Partition coefficient was expressed as the ratio of the equilibrium concentration in chloroform solvent to that in an equal volume of pH 7.4 aqueous buffer; format: ADME; how it was run: as §1
[3] = Partition coefficient was expressed as the ratio of the equilibrium concentration in n-heptane solvent to that in an equal volume of pH 7.4 aqueous buffer; format: ADME; how it was run: as §1
Rattus norvegicus = assay: Compound was administered to male Sprague-Dawley rats (250-300 g) by intravenous (iv) bolus injection at a dose of 40 mg/kg; format: functional
How it was run: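 Male Sprague-Dawley rats (250-300 g) with right jugular vein catheter, 48 h recovery; 40 mg/kg iv bolus as free base in propylene glycol/ethanol/water (40/10/50) or HCl salt in 0.9% saline; controls given vehicle. Anesthesia duration by loss of righting reflex; locomotor activity by stabilimeter, excitation ended at <2 events per 3 min; mean ± SEM, n = 4.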

Row | SMILES | Partition coefficient [1] | Partition coefficient [2] | Partition coefficient [3] | Duration of anesthesia (Rattus norvegicus) | Duration of increase in SLA (Rattus norvegicus)
1 | NC1(c2ccccc2Cl)CCC[C@@H](O)C1=O (stereo not given in full) | 1.44 | 19.4 | 0.00963 | 0 min | 0 min
2 | CNC1(c2ccccc2Cl)CCCCC1=O (stereo not given) [KETAMINE] | 98.6 | 299 | 6.36 | 7.11 min | 24.65 min
3 | NC1(c2ccccc2Cl)CCCCC1=O (stereo not given) [NORKETAMINE] | 52.6 | 296 | 1.86 | 3.24 min | 7.15 min

Source: ChEMBL document CHEMBL1123374, “Comparative pharmacology in the rat of ketamine and its two principal metabolites, norketamine and (Z)-6-hydroxynorketamine” (J Med Chem, 1986)
